Laboratory results reported in ChEMBL document CHEMBL3817802, “Discovery of Benzofuran Derivatives that Collaborate with Insulin-Like Growth Factor 1 (IGF-1) to Promote Neuroprotection” (J Med Chem, 2016).
pEC50: −log10 of the molar value.

Columns and labels:
[1] = (§1) Neuroprotective activity against serum starvation-induced cell death in Sprague-Dawley rat primary neural cells assessed as neuronal survival rate incubated for 3 days in presence of 100 ng/ml human recombinant IGF-1 by beta3-tubulin-detecting cell-ELISA relative to control; assay type: functional, cell-based; conditions: Primary neuron, 72 h
Outline: (§2)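 Primary neural cells were taken from rat hippocampal and cerebral cortical tissue and grown 4 days in serum-containing medium. They were then switched to serum-free medium for 3 days, with 100 ng/mL IGF-1 plus test agent, to induce starvation death. Neurons were counted by cell-ELISA for βIII-tubulin immunoreactivity. EC50 was reported with its 95% confidence interval.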

[2] = system: HepG2; assay: Cytotoxicity against human HepG2 cells assessed as decrease in cellular ATP content at 100 uM after 1 day; assay type: cell-based; parameters: scale not given: the % may be the effect or the level left; conditions: hepg2, 24 h
[3] = molecular target: CYP2C9 (Homo sapiens, UniProt P11712); assay: Inhibition of CYP2C9 in human liver microsomes at 10 uM incubated for 30 mins by HPLC analysis; assay type: ADME
Sequence of CYP2C9 (P11712 whole entry): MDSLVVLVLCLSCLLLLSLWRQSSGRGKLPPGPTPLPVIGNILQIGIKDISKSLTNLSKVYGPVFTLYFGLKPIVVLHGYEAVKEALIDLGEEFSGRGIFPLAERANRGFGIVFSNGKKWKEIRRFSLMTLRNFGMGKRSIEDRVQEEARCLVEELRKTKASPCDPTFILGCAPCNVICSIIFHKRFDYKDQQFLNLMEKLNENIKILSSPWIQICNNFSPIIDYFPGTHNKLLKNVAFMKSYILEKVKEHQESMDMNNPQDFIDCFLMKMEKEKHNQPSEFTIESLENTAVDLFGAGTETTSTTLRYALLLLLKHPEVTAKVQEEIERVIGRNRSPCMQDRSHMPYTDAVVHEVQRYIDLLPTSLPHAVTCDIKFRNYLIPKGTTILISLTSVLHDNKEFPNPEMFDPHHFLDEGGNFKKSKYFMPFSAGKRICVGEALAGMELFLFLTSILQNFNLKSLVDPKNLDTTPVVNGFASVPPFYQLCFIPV

[4] = Metabolic clearance in human liver microsomes at 1 umol/L by LC/MS/MS analysis; assay type: ADME; conditions: read-out: CLH
[5] = Oral bioavailability in Sprague-Dawley rat at 1 mg/kg by LC/MS/MS analysis; assay type: ADME, organism-based; conditions: in vivo
[6] = Ratio of drug level in brain to plasma of Sprague-Dawley rat at 0.1 mg/kg, iv by cassette dosing measured at 1 hr by LC/MS/MS analysis; assay type: ADME, organism-based
[7] = system: Primary neuron; assay: as §1; assay type: functional, cell-based; outline: as §2
[8] = Neuroprotective activity against serum starvation-induced cell death in Sprague-Dawley rat primary neural cells assessed as neuronal survival rate at 1 umol/L incubated for 3 days by beta3-tubulin-detecting cell-ELISA relative to control; assay type: functional, Primary neuron
Outline: (§3)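 Primary neural cells from rat hippocampal and cerebral cortical tissue were grown 4 days in serum-containing medium, then 3 days serum-free to induce death, with or without IGF-1. The line's compound concentration was present during the serum-free phase. Neuron number was estimated by cell-ELISA for βIII-tubulin immunoreactivity. Data are mean ± SEM of four wells.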

[9] = Neuroprotective activity against serum starvation-induced cell death in Sprague-Dawley rat primary neural cells assessed as neuronal survival rate at 1 umol/L incubated for 3 days in presence of 3 to 100 ng/ml human recombinant IGF-1 by beta3-tubulin-detecting cell-ELISA; assay type: functional, Primary neuron; outline: as §3
[10] = Neuroprotective activity against serum starvation-induced cell death in Sprague-Dawley rat primary neural cells assessed as neuronal survival rate at 0.33 uM incubated for 3 days in presence of 100 ng/ml human recombinant IGF-1 by beta3-tubulin-detecting cell-ELISA relative to control; assay type: functional, Primary neuron; outline: as §3
[11] = Neuroprotective activity against serum starvation-induced cell death in Sprague-Dawley rat primary neural cells assessed as neuronal survival rate at 10 uM incubated for 3 days in presence of 100 ng/ml human recombinant IGF-1 by beta3-tubulin-detecting cell-ELISA relative to control; assay type: functional, Primary neuron; outline: as §3

Row | Structure (SMILES) | pEC50 [1] | further results
1 | Cc1c(C)c(N2CCN(c3ccc(F)cc3)CC2)c(C)c2c1OC(C)(C)C2 | 6.52 | 
2 | COc1ccc(N2CCN(c3c(C)c(C)c4c(c3C)C[C@H](C)O4)CC2)cc1 | 6.34 | 
3 | CC(=O)c1ccc(N2CCN(c3c(C)c(C)c4c(c3C)CC(C)(C)O4)CC2)cc1 | 6.82 | Activity [2]: 68%
4 | Cc1c(C)c(N2CCN(c3ccc(Cl)cc3)CC2)c(C)c2c1OC(C)(C)C2 | 6.18 | 
5 | COc1ccc(N2CCN(c3c(C)c(C)c4c(c3C)C[C@@H](C)O4)CC2)cc1 | 6.36 | 
6 | Cc1c(C)c(N2CCN(c3ccccc3)CC2)c(C)c2c1OC(C)(C)C2 | 6.42 | 
7 | COc1ccc(N2CCN(c3c(C)c(C)c4c(c3C)C(=O)C(C)(C)CO4)CC2)cc1 | 6.29 | inhibition at 0.5 h, 10 µM [3]: 42.1%
8 | Cc1ccc(N2CCN(c3c(C)c(C)c4c(c3C)CC(C)(C)O4)CC2)cc1 | 6.89 | microsomal CLint at 1 µM [4]: 30 µL/min/mg
9 | Cc1c(C)c(N2CCN(c3ccc(C#N)cc3)CC2)c(C)c2c1OC(C)(C)C2 | < 6.00 | 
10 | COc1ccc(N2CCN(c3c(C)c(C)c4c(c3C)CC(C)(C)O4)CC2)c(OC)c1 | 6.41 | 
11 | COc1ccc(CN2CCN(c3c(C)c(C)c4c(c3C)CC(C)(C)O4)CC2)cc1 | 6.17 | 
12 | COc1ccc(N2CCN(c3c(C)c(C)c4c(c3C)C(=O)C(C)(C)O4)CC2)cc1 | 6.92 | bioavailability [5]: 42.3%; Kp at 1 h [6]: 3.4; inhibition at 0.5 h, 10 µM [3]: 83.4%
13 | COc1ccc(N2CCN(c3c(C)c(C)c4c(c3C)CC(C)(C)O4)CC2)cn1 | 6.21 | 
14 | COc1ccc(C2CN(c3c(C)c(C)c4c(c3C)CC(C)(C)O4)CCN2C)cc1 (racemic) | 6.26 | 
15 | COc1ccc(C2CN(c3c(C)c(C)c4c(c3C)CC(C)(C)O4)CCO2)cc1 (racemic) | 6.43 | 
16 | COc1ccc(N2CCN(c3c(C)c(C)c4c(c3C)CC(C)(C)O4)CC2)cc1OC | 6.57 | 
17 | COc1ccc(N2CCN(c3c(C)c(C)c4c(c3C)C[C@@](C)(CO)O4)CC2)cc1 | 6.15 | 
18 | COc1ccc(N2CCN(c3c(C)c(C)c4c(c3C)CCO4)CC2)cc1 | 6.64 | 
19 | COc1ccc(N2CCN(c3c(C)c(C)c4c(c3C)CC(C)(C)O4)CC2)cc1 | 6.82 | Activity [7]: Dose-dependent effect; fold change (FC) [8]: 3; fold change (FC) [9]: 6; Activity [2]: 93.3%; fold change (FC) [10]: 3; Kp at 1 h [6]: 2.9; inhibition at 0.5 h, 10 µM [3]: -0.9%; microsomal CLint at 1 µM [4]: 2 µL/min/mg
20 | COc1ccc(N2CCCN(c3c(C)c(C)c4c(c3C)CC(C)(C)O4)CC2)cc1 | 7.12 | microsomal CLint at 1 µM [4]: 87 µL/min/mg
21 | COc1ccc(N2CCN(c3c(C)c(C)c4c(c3C)C[C@](C)(CO)O4)CC2)cc1 | 6.20 | 
22 | Cc1c(C)c(N2CCNCC2)c(C)c2c1OC(C)(C)C2 |  | Survival [11]: 20%
